Results taken from ChEMBL document CHEMBL3525957, “Stereospecific metabolism of itraconazole by CYP3A4: dioxolane ring scission of azole antifungals” (Drug Metab Dispos, 2012).
pIC50, pKd: −log10 of the molar value.

Columns and labels:
[1] = molecular target: T1, Cytochrome P450 3A4 (Homo sapiens, UniProt P08684); assay: Drug metabolism of the compound assessed as CYP3A4 (unknown origin) coexpressing P450 reductase and cytochrome-b5-mediated 1-sec-butyl-4-(4-(4-(4-(2,3-dihydroxypropoxy)phenyl)piperazin-1-yl)phenyl)-1H-1,2,4-triazol-5(4H)-one formation after 1 hr by LC/MS/MS analysis; assay type: ADME
T1 sequence (P08684 whole entry): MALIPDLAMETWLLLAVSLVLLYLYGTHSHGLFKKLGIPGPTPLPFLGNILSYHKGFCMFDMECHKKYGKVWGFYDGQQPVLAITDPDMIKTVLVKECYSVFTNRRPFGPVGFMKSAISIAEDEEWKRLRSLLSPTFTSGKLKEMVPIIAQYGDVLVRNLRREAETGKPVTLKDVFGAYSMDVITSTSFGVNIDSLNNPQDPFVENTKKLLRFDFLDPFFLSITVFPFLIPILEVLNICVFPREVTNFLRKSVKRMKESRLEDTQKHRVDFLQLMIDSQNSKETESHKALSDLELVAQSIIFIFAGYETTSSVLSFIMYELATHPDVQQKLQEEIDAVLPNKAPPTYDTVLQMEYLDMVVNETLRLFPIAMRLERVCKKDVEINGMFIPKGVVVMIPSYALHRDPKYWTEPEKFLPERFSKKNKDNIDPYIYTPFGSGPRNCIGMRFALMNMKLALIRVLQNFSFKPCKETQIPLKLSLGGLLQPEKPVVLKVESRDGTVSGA

[2] = molecular target: T1, Cytochrome P450 3A4; assay: Drug metabolism of the compound assessed as CYP3A4 (unknown origin) coexpressing P450 reductase and cytochrome-b5-mediated 1-(2,4-dichlorophenyl)-2-(1H-1,2,4-triazol-1-yl)ethanone formation by LC/MS/MS analysis; assay type: ADME
How it was run: (§1)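 kcat for M2 formation: trans isomers at 500 nM with CYP3A4 Supersomes (1 pmol) in KPi buffer. 5-min preincubation at 37°C, then NADPH (1 mM final) and 1-min reaction. M2 by LC-MS/MS, m/z 256.0>158.8, ITZ-d5 internal standard, standard curve 0.039–30 nM. kcat = product/time/pmol CYP3A4.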

[3] = molecular target: T1, Cytochrome P450 3A4; assay: Drug level of the compound assessed as CYP3A4 (unknown origin) coexpressing P450 reductase and cytochrome-b5-mediated metabolite formation treated with trans-ITZ by LC/MS/MS analysis; assay type: ADME
[4] = molecular target: T1, Cytochrome P450 3A4; assay: Drug level of the compound assessed as purified CYP3A4 (unknown origin)-mediated metabolite formation treated with trans-(2S,4S,2'S)-ITZ by LC/MS/MS analysis; assay type: ADME
[5] = molecular target: T1, Cytochrome P450 3A4; assay: Drug level of the compound assessed as CYP3A4 (unknown origin) coexpressing P450 reductase and cytochrome-b5-mediated metabolite formation treated with trans-(2S,4S,2'S)-ITZ by LC/MS/MS analysis; assay type: ADME
[6] = molecular target: T1, Cytochrome P450 3A4; assay: Drug level of the compound assessed as CYP3A4 (unknown origin)-mediated metabolite formation treated with cis-ITZ by LC/MS/MS analysis; assay type: ADME
How it was run: (§2)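 Substrate incubated with CYP3A4 Supersomes (100 pmol) in KPi buffer at 37°C for 1 h, with and without NADPH, plus a no-enzyme control. Products by LC/Q-TOF MS, positive ESI, m/z 100–1500, cone 35 V, low-energy (6 eV) and ramped high-energy modes.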

[7] = molecular target: T1, Cytochrome P450 3A4; assay: Drug metabolism of the compound assessed as CYP3A4 (unknown origin) coexpressing P450 reductase and cytochrome-b5-mediated 1-(2,4-dichlorophenyl)-2-(1H-1,2,4-triazol-1-yl)ethanone formation at 500 nM after 5 mins by LC/MS analysis in presence of NADPH; assay type: ADME; conditions: 0.5 µM
[8] = molecular target: T1, Cytochrome P450 3A4; assay: Drug metabolism of the compound assessed as reconstituted CYP3A4 (unknown origin)-mediated 1-(2,4-dichlorophenyl)-2-(1H-1,2,4-triazol-1-yl)ethanone formation at 500 nM after 5 mins by LC/MS analysis in presence of NADPH; assay type: ADME; conditions: 0.5 µM
[9] = molecular target: T1, Cytochrome P450 3A4; assay: Drug metabolism of the compound assessed as CYP3A4 (unknown origin)-mediated 3-(4-(4-(4-(1-sec-butyl-5-oxo-1H-1,2,4-triazol-4(5H)-yl)phenyl)piperazin-1-yl)phenoxy)-2-hydroxypropanal by LC/MS/MS analysis; assay type: ADME
[10] = molecular target: T1, Cytochrome P450 3A4; assay: Drug metabolism of the compound assessed as CYP3A4 (unknown origin)-mediated 1-(2,4-dichlorophenyl)-2-(1H-1,2,4-triazol-1-yl)ethanone formation by LC/MS/MS analysis; assay type: ADME; how it was run: as §1
[11] = molecular target: T1, Cytochrome P450 3A4; assay: Drug metabolism of the compound assessed as CYP3A4 (unknown origin)-mediated 1-sec-butyl-4-(4-(4-(4-(3-hydroxy-2-oxopropoxy)phenyl)piperazin-1-yl)phenyl)-1H-1,2,4-triazol-5(4H)-one by LC/MS/MS analysis; assay type: ADME
[12] = Drug metabolism in human assessed as 1-(2,4-dichlorophenyl)-2-(1H-1,2,4-triazol-1-yl)ethanone level in urine at 400 mg, po measured on day 4 by MS/MS analysis; assay type: ADME, organism-based; conditions: in vivo
How it was run: (§3)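 Six subjects (5 male, 1 female) received itraconazole 400 mg orally. Urine collected 24 h before dosing, 0–12 and 12–24 h after, then 24–48, 72–96 and 120–144 h, with volume recorded. 5 ml urine extracted with ethyl acetate. M2 measured by MS/MS at transition m/z 256>158.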

[13] = Drug metabolism in human assessed as 1-(2,4-dichlorophenyl)-2-(1H-1,2,4-triazol-1-yl)ethanone level in urine at 400 mg, po measured on day 2 by MS/MS analysis; assay type: ADME, organism-based; conditions: in vivo; how it was run: as §3
[14] = molecular target: CYP3A4 (Homo sapiens, UniProt P08684); assay: Inhibition of CYP3A4 in human liver microsomes using midazolam as substrates at 15 uM after 5 mins by LC/MS analysis in presence of NADPH; assay type: ADME; conditions: probe midazolam
Sequence of CYP3A4 (P08684 whole entry): as above

[15] = molecular target: T1, Cytochrome P450 3A4; assay: Inhibition of CYP3A4 in human liver microsomes using midazolam as substrates after 5 mins by LC/MS analysis in presence of NADPH; assay type: ADME
How it was run: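 Pooled HLM (0.025 mg/ml, CYP3A5*3/*3) with midazolam 1 μM in KPi. Inhibitor range 5–1000 nM for trans isomers. 5-min preincubation at 37°C, then NADPH 1 mM final, run for 2 min. Stopped with ethyl acetate, d4-1'-OH-MDZ added as internal standard. IC50 from fit of remaining-activity equation.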

[16] = molecular target: T1, Cytochrome P450 3A4; assay: Drug level of the compound assessed as CYP3A4 (unknown origin)-mediated metabolite formation treated with 3'-OH-ITZ by LC/MS/MS analysis; assay type: ADME; how it was run: as §2
[17] = molecular target: T1, Cytochrome P450 3A4; assay: Binding affinity to purified CYP3A4 (unknown origin) coexpressing P450 reductase and cytochrome-b5 by UV-Vis spectrophotometry; assay type: ADME; conditions: read-out: Ks
[18] = molecular target: T1, Cytochrome P450 3A4; assay: Drug level of the compound assessed as CYP3A4 (unknown origin)-mediated metabolite formation treated with N-desalkyl-ITZ by LC/MS/MS analysis; assay type: ADME; how it was run: as §2
[19] = Drug metabolism in human assessed as 1-(2,4-dichlorophenyl)-2-(1H-1,2,4-triazol-1-yl)ethanone level in urine at 400 mg, po measured on day 7 by MS/MS analysis; assay type: ADME, organism-based; conditions: in vivo; how it was run: as §3
[20] = Drug metabolism in human assessed as 1-(2,4-dichlorophenyl)-2-(1H-1,2,4-triazol-1-yl)ethanone level in urine at 400 mg, po after 24 hrs by MS/MS analysis; assay type: ADME, organism-based; conditions: in vivo; how it was run: as §3
[21] = molecular target: T1, Cytochrome P450 3A4; assay: Drug level of the compound assessed as CYP3A4 (unknown origin)-mediated metabolite formation treated with keto-ITZ by LC/MS/MS analysis; assay type: ADME; how it was run: as §2
[22] = molecular target: T1, Cytochrome P450 3A4; assay: Drug metabolism of the compound assessed as purified CYP3A4 (unknown origin)-mediated 3-(4-(4-(4-(1-sec-butyl-5-oxo-1H-1,2,4-triazol-4(5H)-yl)phenyl)piperazin-1-yl)phenoxy)-2-hydroxypropanal by LC/MS/MS analysis in presence of NADPH; assay type: ADME
[23] = molecular target: T1, Cytochrome P450 3A4; assay: Drug metabolism of the compound assessed as purified CYP3A4 (unknown origin)-mediated 1-sec-butyl-4-(4-(4-(4-(3-hydroxy-2-oxopropoxy)phenyl)piperazin-1-yl)phenyl)-1H-1,2,4-triazol-5(4H)-one by LC/MS/MS analysis in presence of NADPH; assay type: ADME
[24] = molecular target: T1, Cytochrome P450 3A4; assay: Drug metabolism of the compound assessed as CYP3A4 (unknown origin) coexpressing P450 reductase and cytochrome-b5-mediated 1-sec-butyl-4-(4-(4-(4-(2,3-dihydroxypropoxy)phenyl)piperazin-1-yl)phenyl)-1H-1,2,4-triazol-5(4H)-one formation after 3 mins by LC/MS/MS analysis; assay type: ADME; conditions: 0.05 h
[25] = molecular target: T1, Cytochrome P450 3A4; assay: Drug metabolism of the compound assessed as CYP3A4 (unknown origin) coexpressing P450 reductase and cytochrome-b5-mediated 3-(4-(4-(4-(1-sec-butyl-5-oxo-1H-1,2,4-triazol-4(5H)-yl)phenyl)piperazin-1-yl)phenoxy)-2-hydroxypropanal after 5 mins by LC/MS/MS analysis in presence of NADPH; assay type: ADME
[26] = molecular target: T1, Cytochrome P450 3A4; assay: Drug metabolism of the compound assessed as CYP3A4 (unknown origin) coexpressing P450 reductase and cytochrome-b5-mediated 1-sec-butyl-4-(4-(4-(4-(3-hydroxy-2-oxopropoxy)phenyl)piperazin-1-yl)phenyl)-1H-1,2,4-triazol-5(4H)-one after 5 mins by LC/MS/MS analysis in presence of NADPH; assay type: ADME

CCC(C)n1ncn(-c2ccc(N3CCN(c4ccc(OCC(O)CO)cc4)CC3)cc2)c1=O (centres undefined)
Drug metabolism [1]: metabolite_detected | Drug metabolism [2]: metabolite_detected | Drug metabolism [3]: metabolite_detected | Drug metabolism [4]: metabolite_not_detected

CCC(C)n1ncn(-c2ccc(N3CCN(c4ccc(OCC(O)C=O)cc4)CC3)cc2)c1=O (centres undefined)
Drug metabolism [5]: metabolite_detected | Drug metabolism [6]: metabolite_detected | Drug metabolism [4]: metabolite_detected

CC[C@@H](C)n1ncn(-c2ccc(N3CCN(c4ccc(OC[C@@H]5CO[C@](Cn6cncn6)(c6ccc(Cl)cc6Cl)O5)cc4)CC3)cc2)c1=O
Kcat [7]: 0.0159 s⁻¹ | Kcat [8]: 0.0032 s⁻¹

CCC(C)n1ncn(-c2ccc(N3CCN(c4ccc(OCC(=O)CO)cc4)CC3)cc2)c1=O (centres undefined)
Drug metabolism [5]: metabolite_detected | Drug metabolism [6]: metabolite_detected | Drug metabolism [4]: metabolite_detected

CC[C@H](C)n1ncn(-c2ccc(N3CCN(c4ccc(OC[C@@H]5CO[C@](Cn6cncn6)(c6ccc(Cl)cc6Cl)O5)cc4)CC3)cc2)c1=O
Kcat [7]: 0.0214 s⁻¹ | Kcat [8]: 0.0038 s⁻¹

CC[C@H](C)n1ncn(-c2ccc(N3CCN(c4ccc(OC[C@@H]5CO[C@@](Cn6cncn6)(c6ccc(Cl)cc6Cl)O5)cc4)CC3)cc2)c1=O
Drug metabolism [9]: metabolite_detected | Drug metabolism [10]: metabolite_detected | Drug metabolism [11]: metabolite_detected

O=C(Cn1cncn1)c1ccc(Cl)cc1Cl
Drug metabolism [1]: metabolite_detected | Drug metabolism [12]: 319 ng | Drug metabolism [13]: 429 ng | inhibition at 5 min, 15 µM [14]: < 50% | pIC50 [15]: < 4.82 | Drug metabolism [16]: metabolite_detected | pKd [17]: 4.89 | Drug metabolism [2]: metabolite_detected | Drug metabolism [3]: metabolite_detected | Drug metabolism [18]: metabolite_detected | Drug metabolism [6]: metabolite_detected | Drug metabolism [19]: 87 ng | Drug metabolism [20]: 1114 ng | Drug metabolism [21]: metabolite_detected

CC[C@@H](C)n1ncn(-c2ccc(N3CCN(c4ccc(OC[C@H]5CO[C@](Cn6cncn6)(c6ccc(Cl)cc6Cl)O5)cc4)CC3)cc2)c1=O
Drug metabolism [9]: metabolite_detected | Drug metabolism [10]: metabolite_detected | Drug metabolism [11]: metabolite_detected

CC[C@H](C)n1ncn(-c2ccc(N3CCN(c4ccc(OC[C@H]5CO[C@](Cn6cncn6)(c6ccc(Cl)cc6Cl)O5)cc4)CC3)cc2)c1=O
Drug metabolism [9]: metabolite_detected | Drug metabolism [10]: metabolite_detected | Drug metabolism [11]: metabolite_detected

CC[C@@H](C)n1ncn(-c2ccc(N3CCN(c4ccc(OC[C@@H]5CO[C@@](Cn6cncn6)(c6ccc(Cl)cc6Cl)O5)cc4)CC3)cc2)c1=O
Drug metabolism [9]: metabolite_detected | Drug metabolism [10]: metabolite_detected | Drug metabolism [11]: metabolite_detected

CC[C@H](C)n1ncn(-c2ccc(N3CCN(c4ccc(OC[C@H]5CO[C@@](Cn6cncn6)(c6ccc(Cl)cc6Cl)O5)cc4)CC3)cc2)c1=O
Kcat [7]: 0.0198 s⁻¹ | Kcat [8]: 0.0042 s⁻¹ | Drug metabolism [22]: metabolite_detected | Drug metabolism [23]: metabolite_detected | Drug metabolism [24]: metabolite_detected | Drug metabolism [25]: metabolite_detected | Drug metabolism [26]: metabolite_detected

CC[C@@H](C)n1ncn(-c2ccc(N3CCN(c4ccc(OC[C@H]5CO[C@@](Cn6cncn6)(c6ccc(Cl)cc6Cl)O5)cc4)CC3)cc2)c1=O
Kcat [7]: 0.0183 s⁻¹ | Kcat [8]: 0.0041 s⁻¹
